Experimental data reported in ChEMBL document CHEMBL3286113, “New potent antibacterial oxazolidinone (MRX-I) with an improved class safety profile” (J Med Chem, 2014).
In brackets after ≈: the same amount, converted by molar mass.

Experiments:
Rattus norvegicus [1] = assay: Toxicity in female rat assessed as effect on hemoglobin level at 100 mg/kg/day, po bid administered for 4 weeks (reference value: 141.8 g/L); type: organism-based; set-up: route oral; settings: in vivo, 672 h
Rattus norvegicus [2] = assay: Toxicity in female rat assessed as change in bone marrow at 200 to 300 mg/kg/day, po bid administered for 4 weeks; type: organism-based; set-up: route oral; settings: in vivo, 672 h
How it was run: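 Rats given the drug orally twice daily for 4 weeks, 10 rats per gender per group. Doses were 20, 100 and 200/300 mg/kg/day, with the top dose raised from 200 to 300 on day 15. Linezolid comparator at 100 and 200 mg/kg/day. Followed by a 4-week recovery. Mortality, body weight, hematology and bone marrow examined. TK blood sampled on days 1, 14 and 28.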

Enterococcus faecalis = assay: Bacteriostatic activity against vancomycin-sensitive Enterococcus faecalis; type: functional
Streptococcus pyogenes [3] = assay: Antibacterial activity against Streptococcus pyogenes; type: functional
[4] = tested on: Staphylococcus saprophyticus; assay: Antibacterial activity against Staphylococcus saprophyticus; type: functional
Streptococcus anginosus = assay: Antibacterial activity against Streptococcus anginosus; type: functional
[5] = tested on: Staphylococcus haemolyticus; assay: Antibacterial activity against Staphylococcus haemolyticus; type: functional
Rattus norvegicus [6] = assay: Toxicity in female rat assessed as effect on WBC count at 100 mg/kg/day, po bid administered for 4 weeks (reference value: 3.66 x 10^9/L); type: organism-based; set-up: route oral; settings: in vivo, 672 h
Rattus norvegicus [7] = assay: Toxicity in female rat assessed as effect on hematocrit level at 100 mg/kg/day, po bid administered for 4 weeks (reference value: 39.08%); type: organism-based; set-up: route oral; settings: in vivo, 672 h
Rattus norvegicus [8] = assay: Toxicity in female rat assessed as effect on RBC count at 20 mg/kg/day, po bid administered for 4 weeks (reference value: 7.28 x 10^12/L); type: organism-based; set-up: route oral; settings: in vivo, 672 h
Staphylococcus aureus [9] = assay: Antibacterial activity against methicillin-sensitive Staphylococcus aureus ATCC 29213 in mouse thigh infection model assessed as reduction of log10 CFU per thigh at 40 mg/kg, po; type: functional
How it was run: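 Mouse thigh infection with S. aureus ATCC29213 (MSSA), 10 animals per dosing group. Oral doses were 5, 10, 20, 40 and 80 mg/kg. The read-out was log CFU per thigh after treatment, and the reduction (ΔLogCFU/thigh) was reported.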

Streptococcus pyogenes [10] = assay: Antibacterial activity against Streptococcus pyogenes isolate 556; type: functional
[11] = tested on: Streptococcus dysgalactiae subsp. equisimilis; assay: Antibacterial activity against Streptococcus equisimilis; type: functional
Enterococcus faecium [12] = assay: Bacteriostatic activity against vancomycin-resistant Enterococcus faecium; type: functional
[13] = Half life in male rat at 5 mg/kg, po; type: ADME, organism-based; set-up: dose 5 mg/kg, route oral; settings: in vivo
Rattus norvegicus [14] = assay: Toxicity in female rat assessed as effect on platelet count at 20 mg/kg/day, po bid administered for 4 weeks (reference value: 654.6 x 10^9/L); type: organism-based; set-up: route oral; settings: in vivo, 672 h
Staphylococcus aureus [15] = assay: Antibacterial activity against Staphylococcus aureus measured after 6 serial passages; type: functional
MAO-A = MAO-A (Homo sapiens, UniProt P21397); assay: Ratio of compound IC50 to linezolid IC50 for MAO-A (unknown origin) by fluorescence plate reader analysis; type: ADME
MAO-A, sequence (P21397 whole entry): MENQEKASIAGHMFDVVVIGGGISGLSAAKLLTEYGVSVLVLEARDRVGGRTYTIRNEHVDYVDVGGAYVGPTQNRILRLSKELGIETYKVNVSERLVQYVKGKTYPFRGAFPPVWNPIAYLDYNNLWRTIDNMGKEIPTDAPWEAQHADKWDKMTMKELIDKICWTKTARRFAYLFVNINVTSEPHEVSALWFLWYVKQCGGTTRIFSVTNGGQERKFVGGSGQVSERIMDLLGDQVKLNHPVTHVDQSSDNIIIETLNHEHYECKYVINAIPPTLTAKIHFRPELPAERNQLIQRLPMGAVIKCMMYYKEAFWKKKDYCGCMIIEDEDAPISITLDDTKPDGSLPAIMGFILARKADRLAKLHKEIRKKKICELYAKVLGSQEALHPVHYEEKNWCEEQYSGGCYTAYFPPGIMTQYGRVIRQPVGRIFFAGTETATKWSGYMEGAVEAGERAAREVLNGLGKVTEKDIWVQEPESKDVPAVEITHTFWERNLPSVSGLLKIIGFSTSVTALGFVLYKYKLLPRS

Rattus norvegicus [16] = assay: Toxicity in female rat assessed as effect on RBC count at 200 to 300 mg/kg/day, po bid administered for 4 weeks (reference value: 7.28 x 10^12/L); type: organism-based; set-up: route oral; settings: in vivo, 672 h
Rattus norvegicus [17] = assay: Toxicity in female rat assessed as effect on mean corpuscular hemoglobin level at 200 to 300 mg/kg/day, po bid administered for 4 weeks (reference value: 19.5 pg); type: organism-based; set-up: route oral; settings: in vivo, 672 h
Rattus norvegicus [18] = assay: Toxicity in female rat assessed as effect on lymphocyte count at 20 mg/kg/day, po bid administered for 4 weeks (reference value: 74.8%); type: organism-based; set-up: route oral; settings: in vivo, 672 h
Enterococcus faecium [19] = assay: Bacteriostatic activity against vancomycin-sensitive Enterococcus faecium; type: functional
[20] = AUC (0 to t) in male rat at 5 mg/kg, iv; type: ADME, organism-based; set-up: dose 5 mg/kg, route intravenous; settings: plasma
How it was run: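 Rat PK by gender, with single oral doses of 5, 15 and 45 mg/kg and an iv dose of 5 mg/kg. Tmax, Cmax, T1/2 and AUC0−t were reported per gender.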

Streptococcus pneumoniae [21] = assay: Bactericidal activity against penicillin intermediate-sensitive Streptococcus pneumoniae; type: functional
Staphylococcus aureus [22] = assay: Antibacterial activity against Staphylococcus aureus measured after 9 serial passages; type: functional
[23] = AUC (0 to 24 hrs) in human at 600 mg, po administered as single dose with meal measured on day 15; type: ADME, organism-based; set-up: time < 24 hr, dose 600 mg, route oral; settings: plasma
How it was run: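 Randomized, double-blind, placebo-controlled multiple-dose study in 32 healthy subjects (half male, half female). Subjects took 28 oral doses of 600 or 800 mg over 15 days, each with a meal. A single dose was given on days 1 and 15 for full PK, and doses were given Q12h from day 2 to day 14. AUC0−24 was measured on days 1 and 15.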

Staphylococcus aureus [24] = assay: Antibacterial activity against Staphylococcus aureus measured after 8 serial passages; type: functional
Rattus norvegicus [25] = assay: Toxicity in female rat assessed as effect on neutrophil count at 100 mg/kg/day, po bid administered for 4 weeks (reference value: 22.4%); type: organism-based; set-up: route oral; settings: in vivo, 672 h
Staphylococcus = assay: Antibacterial activity against coagulase-negative Staphylococcus; type: functional
[26] = Tmax in human at 800 mg, po administered as single dose with meal measured on day 1; type: ADME, organism-based; settings: in vivo
How it was run: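 Randomized, double-blind, placebo-controlled multiple-dose study in 32 healthy subjects, half male and half female. Dosing was 600 or 800 mg orally with a meal, 28 doses over 15 days. A single dose was given on days 1 and 15 for full PK, with Q12h (BID) dosing on days 2−14.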

[27] = AUC (0 to 24 hrs) in female rat at 100 mg/kg/day, po bid administered for 4 weeks; type: ADME, organism-based; set-up: time < 24 hr, dose 100 mg/kg/day, route oral; settings: plasma
How it was run: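 Repeat-dose toxicity study in rats (10/gender/group) dosed orally twice daily for 4 weeks, then a 4-week recovery period; the top dose was raised from 200 to 300 mg/kg/day on day 15. Blood was taken on days 1, 14 and 28 for toxicokinetics, and AUC0−24 was reported for females.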

[28] = AUC (0 to infinity) in fasted human at 300 mg, po administered as single dose; type: ADME, organism-based; set-up: dose 300 mg, route oral, time infinity; settings: plasma
How it was run: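 Single-dose, three-period Latin-square crossover in 12 healthy volunteers (6 of each gender). Each received single oral 300, 600 and 900 mg doses under fasting conditions, with a 1-week washout between doses. PK parameters, including AUC0−inf, came from a noncompartmental model.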

[29] = Tmax in female rat at 5 mg/kg, po; type: ADME, organism-based; set-up: dose 5 mg/kg, route oral; settings: in vivo
How it was run: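 Male and female rats received single oral doses of 5, 15 or 45 mg/kg, with 5 mg/kg iv as a reference arm. Tmax was read from the plasma concentration–time profile for each gender.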

Streptococcus pneumoniae [30] = assay: Antibacterial activity against penicillin-resistant Streptococcus pneumoniae isolate 0613; type: functional
Staphylococcus aureus [31] = assay: Antibacterial activity against methicillin-resistant Staphylococcus aureus isolate 0605 in po dosed mouse systemic infection model; type: functional; settings: isolate 0605, po
Rattus norvegicus [32] = assay: Toxicity in female rat assessed as effect on hematocrit level at 200 to 300 mg/kg/day, po bid administered for 4 weeks (reference value: 39.08%); type: organism-based; set-up: route oral; settings: in vivo, 672 h

## O=C1C=CN(c2c(F)cc(N3C[C@H](CNc4ccon4)OC3=O)c(F)c2F)CC1 [CONTEZOLID]
Rattus norvegicus [1]
  Activity: 134.8 g/L
Rattus norvegicus [2]
  Activity: Toxic
Enterococcus faecalis
  MIC50: 1 µg/mL (≈ 2.45 µM)
  MIC90: 1 µg/mL (≈ 2.45 µM)
Streptococcus pyogenes [3]
  MIC50: 0.5 µg/mL (≈ 1.22 µM)
  MIC90: 1 µg/mL (≈ 2.45 µM)
[4]
  MIC50: 0.5 µg/mL (≈ 1.22 µM)
  MIC90: 1 µg/mL (≈ 2.45 µM)
Streptococcus anginosus
  MIC50: 0.5 µg/mL (≈ 1.22 µM)
  MIC90: 1 µg/mL (≈ 2.45 µM)
[5]
  MIC50: 0.5 µg/mL (≈ 1.22 µM)
  MIC90: 0.5 µg/mL (≈ 1.22 µM)
Rattus norvegicus [6]
  Activity: 3.14 ×10⁹ /L
Rattus norvegicus [7]
  Activity: 36.48%
Rattus norvegicus [8]
  Activity: 6.82 ×10¹² /L
Staphylococcus aureus [9]
  deltalog10CFU: 3.42
Streptococcus pyogenes [10]
  MIC: 1 µg/mL (≈ 2.45 µM)
[11]
  MIC: 1 µg/mL (≈ 2.45 µM)
  MIC50: 1 µg/mL (≈ 2.45 µM)
  MIC90: 1 µg/mL (≈ 2.45 µM)
Enterococcus faecium [12]
  MIC: 1 µg/mL (≈ 2.45 µM)
  MIC50: 1 µg/mL (≈ 2.45 µM)
  MIC90: 1 µg/mL (≈ 2.45 µM)
[13]
  half-life: 64.8 min
Rattus norvegicus [14]
  Activity: 638.2 ×10⁹ /L
Staphylococcus aureus [15]
  MIC: 2 µg/mL (≈ 4.9 µM)
MAO-A
  selectivity ratio: 5.2
Rattus norvegicus [16]
  Activity: 5.77 ×10¹² /L
Rattus norvegicus [17]
  Activity: 20.48 pg
Rattus norvegicus [18]
  Activity: 83.4%
Enterococcus faecium [19]
  MIC50: 1 µg/mL (≈ 2.45 µM)
  MIC90: 1 µg/mL (≈ 2.45 µM)
[20]
  AUC(0-t): 12900 ng·h/mL
Streptococcus pneumoniae [21]
  MIC50: 0.5 µg/mL (≈ 1.22 µM)
  MIC90: 0.5 µg/mL (≈ 1.22 µM)
Staphylococcus aureus [22]
  MIC: 2 µg/mL (≈ 4.9 µM)
[23]
  AUC(0-t) at 24 h: 72900 ng·h/mL
Staphylococcus aureus [24]
  MIC: 2 µg/mL (≈ 4.9 µM)
Rattus norvegicus [25]
  Activity: 18.4%
Staphylococcus
  MIC50: 0.5 µg/mL (≈ 1.22 µM)
  MIC90: 0.5 µg/mL (≈ 1.22 µM)
[26]
  Tmax: 51 min
[27]
  AUC at 24 h: 319000 ng·h/mL
[28]
  AUC(0-inf): 29200 ng·h/mL
[29]
  Tmax: 40.2 min
Streptococcus pneumoniae [30]
  MIC: 2 µg/mL (≈ 4.9 µM)
Staphylococcus aureus [31]
  ED50: 12 mg/kg
Rattus norvegicus [32]
  Activity: 30.6%
